From ChEMBL document CHEMBL1149787, “Synthesis and cannabinoid activity of 1-substituted-indole-3-oxadiazole derivatives: novel agonists for the CB1 receptor” (Eur J Med Chem, 2008) come the findings set out here.

Active and inactive are the calls of the source. No cut-off for these calls is given here.

Assay [1] deals with Cannabinoid receptor 1 (Mus musculus) (UniProt P47746). In words: Agonist activity at CB1 receptor in electrically-stimulated Swiss mouse vas deferens at 1.0 uM. Type of assay: functional, tissue-based. Put shortly: (§1)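 Electrically stimulated mouse vas deferens. Prostatic end tied between parallel field electrodes, epididymal end attached to an isometric force transducer. Tissue stretched by 0.5 g force, equilibrated 10 min, then stimulated with trains of three pulses (4 Hz, 0.5 ms, 100 V) every 20 s. Effect taken as % decrease of pre-drug twitch force; single concentrations expressed relative to vehicle.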

The target in assay [2] is Cannabinoid receptor 1 (Rattus norvegicus, UniProt P20272). The experiment in a line: (§2) Displacement of [3H]SR141716A from CB1 receptor in Sprague-Dawley rat cerebellum membrane. Type of assay: tissue-based. In general terms: Loss of bound radioactivity is the signal in a displacement assay; it reports binding, not function.
Assay [3] deals with Cannabinoid receptor 1 (Mus musculus) (UniProt P47746). In words: Agonist activity at CB1 receptor in electrically-stimulated Swiss mouse vas deferens. It counts as functional, tissue-based. In a few lines:
as §1

Assay [4] has as its target T1, Cannabinoid receptor 2 (Rattus norvegicus, UniProt Q9QZN9).
T1 sequence (Q9QZN9 whole entry): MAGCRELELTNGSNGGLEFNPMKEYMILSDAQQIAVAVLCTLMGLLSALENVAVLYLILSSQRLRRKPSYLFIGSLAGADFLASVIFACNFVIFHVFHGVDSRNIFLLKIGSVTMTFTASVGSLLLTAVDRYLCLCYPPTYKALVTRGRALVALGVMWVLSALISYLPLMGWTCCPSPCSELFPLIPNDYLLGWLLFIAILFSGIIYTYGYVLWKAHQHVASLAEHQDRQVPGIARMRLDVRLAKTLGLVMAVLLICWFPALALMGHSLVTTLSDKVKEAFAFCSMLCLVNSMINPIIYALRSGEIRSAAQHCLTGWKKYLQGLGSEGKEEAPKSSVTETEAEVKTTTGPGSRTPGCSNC
The experiment in a line: (§3) Displacement of [3H]WIN-55212-2 from CB2 receptor in Sprague-Dawley rat spleen membrane. It counts as cell membranes.

The target in assay [5] is Cannabinoid receptor 1 (Homo sapiens, UniProt P21554). In words: Agonist activity at CB1 receptor. Type of assay: functional.
Assay [6] deals with T2, Cannabinoid receptor 2 (Rattus norvegicus) (UniProt Q9QZN9).
T2 sequence (whole entry): T1 sequence (Q9QZN9 whole entry)
The assay is described as §3. Type of assay: cell membranes.

Assay [7] has as its target T2, Cannabinoid receptor 2 (Rattus norvegicus). In words: Displacement of [3H]WIN-55212-2 from CB2 receptor in Sprague-Dawley rat spleen membrane at 10 uM. Type of assay: cell membranes. Put shortly:
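Spleen membranes from Sprague Dawley rats (supernatant spun at 23,800g, pellet kept) in tris-HCl pH 7.4 with MgCl2 and EGTA. 30.0 µg protein per tube with 1.0 mg/mL BSA, 0.2 nM [3H]WIN-55,212-2 and test drug, triplicate, 30 °C for 90 min. Nonspecific binding defined with 1.0 µM unlabelled WIN-55,212-2. Filtration, scintillation counting, nonlinear regression; means of at least four estimates.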

Assay [8] addresses Cannabinoid receptor 2 (Homo sapiens, UniProt P34972). In words: Activity at CB2 receptor.
The nature of assay [9]: Selectivity for CB2 receptor over CB1 receptor.
Assay [10] addresses Cannabinoid receptor 1 (Rattus norvegicus) (UniProt P20272). The assay is described as §2. It counts as tissue-based.

Sequence of Cannabinoid receptor 1 (Mus musculus) (P47746 whole entry): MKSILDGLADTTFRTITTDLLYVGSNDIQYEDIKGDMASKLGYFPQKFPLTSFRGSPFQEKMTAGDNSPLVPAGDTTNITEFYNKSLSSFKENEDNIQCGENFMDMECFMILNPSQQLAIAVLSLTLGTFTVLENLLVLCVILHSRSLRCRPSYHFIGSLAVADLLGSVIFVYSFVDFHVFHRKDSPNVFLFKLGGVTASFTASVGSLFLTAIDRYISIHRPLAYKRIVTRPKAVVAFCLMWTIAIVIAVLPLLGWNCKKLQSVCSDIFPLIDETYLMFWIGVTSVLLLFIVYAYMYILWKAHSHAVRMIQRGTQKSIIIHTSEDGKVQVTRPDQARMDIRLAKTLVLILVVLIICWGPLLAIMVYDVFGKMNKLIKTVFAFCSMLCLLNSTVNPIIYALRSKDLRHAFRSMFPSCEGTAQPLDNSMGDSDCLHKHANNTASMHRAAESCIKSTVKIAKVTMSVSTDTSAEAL
Sequence of Cannabinoid receptor 1 (Rattus norvegicus, UniProt P20272) (P20272 whole entry): as the sequence (P47746 whole entry) above, with D95E counted along it
Sequence of Cannabinoid receptor 1 (Homo sapiens, UniProt P21554) (P21554 whole entry): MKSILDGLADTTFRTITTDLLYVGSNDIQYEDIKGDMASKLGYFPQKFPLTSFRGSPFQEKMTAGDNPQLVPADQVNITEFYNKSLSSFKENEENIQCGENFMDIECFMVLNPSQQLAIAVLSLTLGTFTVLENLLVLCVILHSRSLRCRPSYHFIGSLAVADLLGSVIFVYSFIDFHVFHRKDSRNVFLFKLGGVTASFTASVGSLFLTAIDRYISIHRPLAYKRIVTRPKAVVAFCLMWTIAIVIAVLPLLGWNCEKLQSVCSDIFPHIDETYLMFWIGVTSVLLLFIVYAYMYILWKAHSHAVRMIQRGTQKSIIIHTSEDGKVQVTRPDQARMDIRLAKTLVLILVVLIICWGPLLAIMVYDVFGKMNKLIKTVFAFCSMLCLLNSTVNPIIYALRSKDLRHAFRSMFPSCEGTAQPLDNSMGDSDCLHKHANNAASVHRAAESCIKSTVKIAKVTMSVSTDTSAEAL
Sequence of Cannabinoid receptor 1 (Rattus norvegicus) (P20272 whole entry): as the sequence (P47746 whole entry) above, with D95E counted along it
Sequence of Cannabinoid receptor 2 (Homo sapiens, UniProt P34972) (P34972 whole entry): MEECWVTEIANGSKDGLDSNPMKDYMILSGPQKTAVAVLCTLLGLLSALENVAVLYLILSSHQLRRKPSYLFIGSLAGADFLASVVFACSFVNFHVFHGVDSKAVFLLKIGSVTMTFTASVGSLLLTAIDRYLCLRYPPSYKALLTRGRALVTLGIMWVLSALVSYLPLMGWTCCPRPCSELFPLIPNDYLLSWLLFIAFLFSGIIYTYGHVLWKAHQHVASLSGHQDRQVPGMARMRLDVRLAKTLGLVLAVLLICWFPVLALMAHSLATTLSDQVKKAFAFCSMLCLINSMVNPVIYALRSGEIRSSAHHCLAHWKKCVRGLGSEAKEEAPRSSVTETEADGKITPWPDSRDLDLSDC

For orientation: inhibition means the change of the read-out against control, counted positive when it falls. As a reminder, the IC50 is the concentration that inhibits the measured activity by half. Read a low IC50 as greater potency in that assay. In the case of `O=C1NC(Cn2cc(-c3nc(Cc4ccccc4)no3)c3ccccc32)CO1` (stereo unspecified), in assay [1], the inhibition was 15.8%. This compound also had an IC50 in assay [2] of 6.1 µM.

`CCCCCn1cc(-c2nc(Cc3ccccc3)no2)c2ccccc21`: the inhibition in assay [1] was 100%. In assay [2], the IC50 worked out at 8.8 µM.

For `c1ccc(Cc2noc(-c3cn(CCN4CCOCC4)c4ccccc34)n2)cc1`, in assay [3], the agonist potency (pEC50) was 7. Further, the IC50 came out at 2.62 µM in assay [2] and 1.1 µM in assay [4].

In turn, `COc1ccc(C(=O)c2c3n(c4ccccc24)C(CN2CCOCC2)CC3)cc1` (stereo unspecified) showed a half-inhibitory concentration (IC50) in assay [5] of 0.00032 µM. This counts as sub-nanomolar.

In turn, `CCCCC(C)(C)c1cc(O)c2c(c1)OC(C)(C)[C@H]1CC=C(CO)C[C@H]21` displayed an IC50 in assay [2] of 3.22 µM.

In the case of `COc1ccc(C(=O)c2c(C)n(CCN3CCOCC3)c3ccccc23)cc1` [PRAVADOLINE], the IC50 in assay [5] amounted to 0.453 µM.

For `CCOC(=O)CCCCn1cc(-c2nc(Cc3ccc4ccccc4c3)no2)c2ccccc21`, in assay [1], the inhibition turned out to be 41.6%.

As to `CC(=O)Oc1cn(CCN2CCOCC2)c2ccccc12`, the inhibition in assay [1] was determined as 81.8%.

Consider `O=C(Cn1cc(-c2nc(Cc3ccccc3)no2)c2ccccc21)N1CCOCC1`, for which, in assay [1], the inhibition was 17%. In addition, the outcome in assay [6] was inactive.

As for `c1ccc(-c2ccc(-c3noc(-c4cn(CCN5CCOCC5)c5ccccc45)n3)cc2)cc1`, the inhibition in [1] is 11.4%; in [7], 14%. This compound returned an IC50 in assay [2] of 1.52 µM.

The Ki is a dissociation constant, usually derived from enzyme kinetics or from competition with a known ligand. On to `Cc1c(CCN2CCOCC2)c2ccccc2n1C(=O)c1cccc2ccccc12`, for which, in [8], the Ki turned out to be 0.0085 µM. For the same compound, the Selectivity ratio in [9] was 160.

For the compound `c1csc(Cc2noc(-c3cn(CCN4CCOCC4)c4ccccc34)n2)c1`, the inhibition in assay [1] turned out to be 81%. For the same compound, in [2], the half-inhibitory concentration (IC50) was determined as 6.8 µM.

Regarding `O=C(c1nc(Cc2ccccc2)no1)c1cn(CCN2CCOCC2)c2ccccc12`, the inhibition in [1] was found to be 22.4%.

As for `COc1ccc(Cc2noc(-c3cn(CCN4CCOCC4)c4ccccc34)n2)cc1`, the inhibition in [1] was found to be 39.2%.

For `O=C(O)CCCCn1cc(-c2nc(Cc3ccc4ccccc4c3)no2)c2ccccc21`, the inhibition in assay [1] was 53.6%.

`O=C(Cn1cc(-c2nc(Cc3ccccc3Cl)no2)c2ccccc21)N1CCOCC1`: the result in [10] was inactive.

In the case of `O=C(c1nc(-c2ccccc2)no1)c1cn(CCN2CCOCC2)c2ccccc12`, in assay [1], the inhibition came out at 44.3%. The result in [6] was inactive.

As for `c1ccc2cc(Cc3noc(-c4cn(CCN5CCOCC5)c5ccccc45)n3)ccc2c1`, the inhibition in assay [1] came out at 95.6%.

Consider `COc1ccc2c(c1)c(CCN1CCOCC1)c(C)n2C(=O)c1cccc(Cl)c1Cl`, for which the Selectivity ratio in [9] amounted to 160.

The compound `c1ccc(-c2noc(-c3cn(CCN4CCOCC4)c4ccccc34)n2)cc1` returned an agonist potency (pEC50) in assay [3] of 6.47. The IC50 in assay [2] came out at 0.25 µM; in assay [4], 4.03 µM.

For the compound `Clc1ccccc1Cc1noc(-c2cn(CCN3CCOCC3)c3ccccc23)n1`, the inhibition in assay [1] turned out to be 95%. The same compound showed an IC50 in assay [2] of 7.4 µM.

Compound `c1ccc(Cc2noc(-c3cn(CCN4CCCC4)c4ccccc34)n2)cc1` came in with an agonist potency (pEC50) in [3] of 7.2.

For `O=C(Cn1cc(-c2nc(-c3ccccc3)no2)c2ccccc21)N1CCOCC1`, in [1], the inhibition is -5.29%. Besides, the outcome in [6] was inactive.

With `c1ccc(Cc2noc(-c3cn(CCN4CCOCC4)cn3)n2)cc1`, in assay [1], the inhibition amounted to 46.8%. Further, the outcome in assay [10] was inactive.

As to `c1ccc2cc(Cc3noc(-c4cn(CCN5CCCC5)c5ccccc45)n3)ccc2c1`, the inhibition in [1] was 78.6%.

On to `c1ccc(CCc2noc(-c3cn(CCN4CCOCC4)c4ccccc34)n2)cc1`, for which the inhibition in [1] was determined as 90%. In addition, the IC50 in [2] stood at 6.8 µM.

For the compound `Brc1ccc(Cc2noc(-c3cn(CCN4CCOCC4)c4ccccc34)n2)cc1`, in assay [1], the inhibition came out at 58%. This compound yielded an IC50 in assay [2] of 6.2 µM.

Consider `c1ccc(Cc2noc(-c3cn(CCN4CCCCC4)c4ccccc34)n2)cc1`, for which the agonist potency (pEC50) in [3] was 5.6. Further, the IC50 in assay [2] stood at 5.6 µM.
